Measurements: ChEMBL document CHEMBL1250521, “Design, synthesis, and preliminary biological evaluation of new isoform-selective f-current blockers” (J Med Chem, 2010)
pEC50: −log10 of the molar value.

How the values were obtained:
[1] = target: T1, Potassium/sodium hyperpolarization-activated cyclic nucleotide-gated channel 4 (Homo sapiens, UniProt Q9Y3Q4); assay: Blockade of human HCN4 expressed in HEK293 cells at -120 f-current amplitude by patch-clamp electrophysiological assay; assay type: cell-based
T1 sequence (Q9Y3Q4 whole entry): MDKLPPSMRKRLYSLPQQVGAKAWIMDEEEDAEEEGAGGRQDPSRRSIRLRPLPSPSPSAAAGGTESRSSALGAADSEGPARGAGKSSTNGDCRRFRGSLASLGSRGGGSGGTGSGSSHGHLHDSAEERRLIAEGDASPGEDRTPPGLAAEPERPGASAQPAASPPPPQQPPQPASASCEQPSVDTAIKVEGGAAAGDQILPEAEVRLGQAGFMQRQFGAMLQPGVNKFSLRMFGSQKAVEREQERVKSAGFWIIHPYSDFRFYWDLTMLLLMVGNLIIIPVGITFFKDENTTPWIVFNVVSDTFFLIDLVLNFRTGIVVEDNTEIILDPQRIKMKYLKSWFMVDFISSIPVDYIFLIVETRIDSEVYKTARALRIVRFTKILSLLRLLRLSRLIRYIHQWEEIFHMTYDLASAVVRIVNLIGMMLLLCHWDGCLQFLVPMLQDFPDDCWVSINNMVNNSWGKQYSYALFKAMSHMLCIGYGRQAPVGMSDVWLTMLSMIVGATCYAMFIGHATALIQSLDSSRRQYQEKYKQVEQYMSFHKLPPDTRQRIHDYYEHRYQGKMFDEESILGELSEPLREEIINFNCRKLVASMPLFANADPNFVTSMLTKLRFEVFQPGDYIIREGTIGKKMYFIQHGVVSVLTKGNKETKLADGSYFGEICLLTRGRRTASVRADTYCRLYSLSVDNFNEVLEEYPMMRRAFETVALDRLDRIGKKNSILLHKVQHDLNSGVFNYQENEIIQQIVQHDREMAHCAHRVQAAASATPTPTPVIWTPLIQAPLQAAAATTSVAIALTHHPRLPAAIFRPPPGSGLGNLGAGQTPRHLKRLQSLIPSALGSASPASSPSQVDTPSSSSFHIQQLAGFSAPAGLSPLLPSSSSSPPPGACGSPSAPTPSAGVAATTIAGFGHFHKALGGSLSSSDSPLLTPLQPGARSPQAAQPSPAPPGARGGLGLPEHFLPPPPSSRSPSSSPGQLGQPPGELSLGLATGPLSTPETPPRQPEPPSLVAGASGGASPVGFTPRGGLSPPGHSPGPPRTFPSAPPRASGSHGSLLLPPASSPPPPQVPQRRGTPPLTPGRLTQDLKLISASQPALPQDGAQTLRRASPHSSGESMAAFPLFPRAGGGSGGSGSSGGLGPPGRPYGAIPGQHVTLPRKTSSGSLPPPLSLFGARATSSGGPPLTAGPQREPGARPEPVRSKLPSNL
Summary of the method: (§1)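 HEK293 cells stably transfected with mouse HCN1, mouse HCN2 or human HCN4. Patch-clamp recordings of hyperpolarization-activated f-current at varied concentrations to derive EC50.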

[2] = target: T2, Potassium/sodium hyperpolarization-activated cyclic nucleotide-gated channel 4 (Homo sapiens) (UniProt Q9Y3Q4); assay: Blockade of human HCN4 expressed in HEK293 cells at 5 uM at -120 f-current amplitude by patch-clamp electrophysiological assay relative to control; assay type: cell-based
T2 sequence (whole entry): T1 sequence (Q9Y3Q4 whole entry)
Summary of the method: (§2)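 Single-concentration patch-clamp screen at 5 μM on HEK293 cells stably expressing mouse HCN1 or human HCN4. f-current block normalized to control; mean ± SEM of three to five experiments.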

[3] = target: T3, Potassium/sodium hyperpolarization-activated cyclic nucleotide-gated channel 2 (Mus musculus, UniProt O88703); assay: Blockade of mouse HCN2 expressed in HEK293 cells at -120 f-current amplitude by patch-clamp electrophysiological assay; assay type: cell-based; summary of the method: as §1
T3 sequence (O88703 whole entry): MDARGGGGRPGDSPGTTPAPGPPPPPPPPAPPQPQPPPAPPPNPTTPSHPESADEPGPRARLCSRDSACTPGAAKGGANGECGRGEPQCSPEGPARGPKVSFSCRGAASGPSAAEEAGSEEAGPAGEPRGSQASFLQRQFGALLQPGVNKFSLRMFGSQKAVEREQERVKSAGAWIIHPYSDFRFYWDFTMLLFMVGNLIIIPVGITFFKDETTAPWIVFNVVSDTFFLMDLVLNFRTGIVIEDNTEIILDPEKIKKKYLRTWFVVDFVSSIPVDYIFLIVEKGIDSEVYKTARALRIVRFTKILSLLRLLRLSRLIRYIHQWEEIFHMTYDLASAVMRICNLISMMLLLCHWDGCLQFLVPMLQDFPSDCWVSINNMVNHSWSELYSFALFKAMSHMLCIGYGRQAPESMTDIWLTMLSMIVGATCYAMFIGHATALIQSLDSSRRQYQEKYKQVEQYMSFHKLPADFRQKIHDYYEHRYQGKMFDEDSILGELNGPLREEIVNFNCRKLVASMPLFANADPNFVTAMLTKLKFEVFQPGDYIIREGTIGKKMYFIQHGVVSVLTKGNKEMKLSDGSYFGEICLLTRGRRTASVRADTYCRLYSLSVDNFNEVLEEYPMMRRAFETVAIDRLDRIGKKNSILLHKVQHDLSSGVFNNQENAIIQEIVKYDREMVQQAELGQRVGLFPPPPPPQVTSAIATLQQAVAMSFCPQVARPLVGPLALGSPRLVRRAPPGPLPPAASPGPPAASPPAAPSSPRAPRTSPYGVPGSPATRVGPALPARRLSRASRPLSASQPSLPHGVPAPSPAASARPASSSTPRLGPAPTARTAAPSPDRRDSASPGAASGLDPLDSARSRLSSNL

[4] = target: Potassium/sodium hyperpolarization-activated cyclic nucleotide-gated channel 1 (Mus musculus) (UniProt O88704); assay: Blockade of mouse HCN1 expressed in HEK293 cells at 5 uM at -120 f-current amplitude by patch-clamp electrophysiological assay relative to control; assay type: cell-based; summary of the method: as §2
Chain of Potassium/sodium hyperpolarization-activated cyclic nucleotide-gated channel 1 (Mus musculus) (O88704 whole entry): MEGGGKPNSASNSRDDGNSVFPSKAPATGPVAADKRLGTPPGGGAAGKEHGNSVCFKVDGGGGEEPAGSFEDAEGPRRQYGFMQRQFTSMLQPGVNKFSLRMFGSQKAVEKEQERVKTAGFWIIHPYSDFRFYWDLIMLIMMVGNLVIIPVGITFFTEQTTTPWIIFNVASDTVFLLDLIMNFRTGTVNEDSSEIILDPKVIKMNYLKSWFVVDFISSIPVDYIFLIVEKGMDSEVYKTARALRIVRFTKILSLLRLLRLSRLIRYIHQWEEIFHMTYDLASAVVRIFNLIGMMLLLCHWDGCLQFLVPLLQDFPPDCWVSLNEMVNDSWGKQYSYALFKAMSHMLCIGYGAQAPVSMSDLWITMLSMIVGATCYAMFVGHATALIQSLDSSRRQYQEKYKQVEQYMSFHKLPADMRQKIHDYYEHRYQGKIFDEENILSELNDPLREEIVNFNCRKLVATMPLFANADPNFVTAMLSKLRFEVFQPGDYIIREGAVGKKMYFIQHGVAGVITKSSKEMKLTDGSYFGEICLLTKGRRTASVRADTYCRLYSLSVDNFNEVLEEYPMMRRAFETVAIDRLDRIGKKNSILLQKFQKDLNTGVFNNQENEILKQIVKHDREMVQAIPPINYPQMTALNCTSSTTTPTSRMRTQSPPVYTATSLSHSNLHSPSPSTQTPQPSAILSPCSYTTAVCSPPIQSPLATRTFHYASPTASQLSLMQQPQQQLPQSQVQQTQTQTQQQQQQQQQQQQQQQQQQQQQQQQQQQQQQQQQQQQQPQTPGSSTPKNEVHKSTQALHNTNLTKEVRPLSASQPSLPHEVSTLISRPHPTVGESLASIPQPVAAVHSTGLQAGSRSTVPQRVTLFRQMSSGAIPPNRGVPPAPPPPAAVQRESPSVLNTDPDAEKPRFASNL

[5] = Blockade of HCN in guinea pig spontaneously beating atria assessed as reduction of heart rate measured for 15 mins; assay type: tissue-based, Cavia porcellus
Summary of the method: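 Isolated spontaneously beating guinea pig atria; cumulative concentrations 10-9-10-4 M applied, decrease in atrial rate recorded. EC50 obtained by fitting the concentration-effect curve to the Hill equation; mean ± SEM of three to four experiments.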

[6] = target: Potassium/sodium hyperpolarization-activated cyclic nucleotide-gated channel 1 (Mus musculus, UniProt O88704); assay: Blockade of mouse HCN1 expressed in HEK293 cells at -120 f-current amplitude by patch-clamp electrophysiological assay; assay type: cell-based; summary of the method: as §1
Chain of Potassium/sodium hyperpolarization-activated cyclic nucleotide-gated channel 1 (O88704 whole entry): as above

Mus musculus [7] = organism: Mus musculus; assay: Selectivity ratio of EC50 for mouse HCN2 to EC50 for mouse HCN1
Summary of the method: (§3)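 Selectivity expressed as the ratio of EC50 values from patch-clamp on stably transfected HEK293 cells expressing mouse HCN1, mouse HCN2 or human HCN4.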

[8] = Selectivity ratio of EC50 for mouse HCN2 to EC50 for human HCN4; summary of the method: as §3
Mus musculus [9] = organism: Mus musculus; assay: Selectivity ratio of EC50 for mouse HCN1 to EC50 for mouse HCN2; summary of the method: as §3
[10] = Selectivity ratio of EC50 for mouse HCN1 to EC50 for human HCN4; summary of the method: as §3

Row | SMILES | pEC50 [1] | residual activity [2] | pEC50 [3] | residual activity [4] | pEC50 [6] | Selectivity ratio (Mus musculus [7]) | Selectivity ratio [8] | Selectivity ratio (Mus musculus [9]) | Selectivity ratio [10] | pEC50 [5]
1 | COc1ccc(CCN(C)C/C=C/CN2C=Cc3cc(OC)c(OC)cc3CC2=O)cc1OC | 5.14 | 53% | 4.76 | 35% | 5.64 | – | – | – | – | 4.95
2 | COc1ccc(CCN(C)CCCN2CCc3cc(OC)c(OC)cc3CC2=O)cc1OC [ZATEBRADINE] | 5.07 | – | 5.26 | – | 4.78 | – | – | – | – | 4.87
3 | COc1ccc([C@@H](C)CN(C)C/C=C\CN2C=Cc3cc(OC)c(OC)cc3CC2=O)cc1OC | 4.60 | 83% | 5.64 | 63% | 5.03 | 4 | 10 | – | – | 5.15
4 | COc1ccc([C@@H](C)CN(C/C=C/CN2C=Cc3cc(OC)c(OC)cc3CC2=O)C/C=C/CN2C=Cc3cc(OC)c(OC)cc3CC2=O)cc1OC | – | 73% | – | 60% | – | – | – | – | – | –
5 | COc1ccc([C@H](C)CN(C/C=C\CN2C=Cc3cc(OC)c(OC)cc3CC2=O)C/C=C\CN2C=Cc3cc(OC)c(OC)cc3CC2=O)cc1OC | 3.87 | 92% | 4.30 | 76% | 4.75 | – | – | – | – | –
6 | COc1ccc(CCN(C/C=C\CN2C=Cc3cc(OC)c(OC)cc3CC2=O)C/C=C\CN2C=Cc3cc(OC)c(OC)cc3CC2=O)cc1OC | 4.15 | 75% | 3.83 | 82% | 3.97 | – | – | – | – | –
7 | COc1ccc(CCN(C)C/C=C\CN2C=Cc3cc(OC)c(OC)cc3CC2=O)cc1OC | 5.15 | 59% | 4.61 | 53% | 5.25 | – | – | – | – | 4.80
8 | COc1cc2c(cc1OC)CC(=O)N(CCCN(C)C[C@H]1Cc3cc(OC)c(OC)cc31)CC2 [IVABRADINE] | 5.37 | 49% | 5.34 | 47% | 5.35 | – | – | – | – | –

The next lines start with results.

Row | pEC50 [1] | residual activity [2] | pEC50 [3] | residual activity [4] | pEC50 [6] | Selectivity ratio (Mus musculus [7]) | Selectivity ratio [8] | Selectivity ratio (Mus musculus [9]) | Selectivity ratio [10] | SMILES | pEC50 [5]
9 | – | 72% | – | 85% | – | – | – | – | – | COc1ccc([C@@H](C)CN(C)C/C=C/CN2C=Cc3cc(OC)c(OC)cc3CC2=O)cc1OC | –
10 | – | 71% | – | 85% | – | – | – | – | – | COc1ccc([C@H](C)CN(C)C/C=C/CN2C=Cc3cc(OC)c(OC)cc3CC2=O)cc1OC | –
11 | 3.98 | 93% | 4.74 | 27% | 6.22 | – | – | 30 | 170 | COc1ccc([C@@H](C)CN(C/C=C\CN2C=Cc3cc(OC)c(OC)cc3CC2=O)C/C=C\CN2C=Cc3cc(OC)c(OC)cc3CC2=O)cc1OC | 3.95
12 | 4.50 | 91% | 4.59 | 76% | 4.50 | – | – | – | – | COc1ccc([C@H](C)CN(C)C/C=C\CN2C=Cc3cc(OC)c(OC)cc3CC2=O)cc1OC | –
13 | – | 83% | – | 93% | – | – | – | – | – | COc1ccc([C@H](C)CN(C/C=C/CN2C=Cc3cc(OC)c(OC)cc3CC2=O)C/C=C/CN2C=Cc3cc(OC)c(OC)cc3CC2=O)cc1OC | –
